Compound activity: PubChem BioAssay, several laboratories
WT yeast gro inh – growth inhibition of WT yeast, mitochondrial fusion screen | mitochondrial fusion phenotypic screen, WT strain | 190,000 compounds, 2.1% hits | AID 1362 | inhibition, % at 10 µM; in the data active = inhibition above about 58%; tested in S. cerevisiae
b-catenin transl – modulators of beta-catenin nuclear translocation; HeLa beta-catenin nuclear translocation, immunofluorescence imaging; nuclear translocation activity, % at 5 µM; 190,000 compounds, 0.3% hits; AID 1665;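 active = nuclear translocation activity above 50% at 5 µM, with a well cell count of 50 or more; inconclusive = wells under 50 cells across six images, flagged as toxic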;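 note: per-cell ratio of nuclear to cytoplasmic median beta-catenin stain intensity; plate controls were DMSO negative control for no effect and GSK-3 inhibitor IX positive control for full effect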
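Assay system: human HeLa cells, native beta-catenin; doses: 5 µM primary, 0.02–20 µM confirmation; incubation: compound treatment 24 h, 37°C, 5% CO2; technique: fluorescence imaging of beta-catenin antibody stain plus DAPI; measure: % activation, nuclear-to-cytoplasmic median beta-catenin signal ratio per cell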
MT stabilize HCS – stabilizes microtubules in HeLa cells | % tubulin-high responders, % at 10 µM | 200,000 compounds, 0.83% hits | HeLa tubulin immunostaining HCS, 24 h; share of cells brighter than vehicle mean+2SD | AID 2205;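 active = plate Z-score above 3 for both tubulin-high and condensed-nucleus cell shares, with cell loss under 80%, at 10 µM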;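 note: anti alpha tubulin signal scored within the nucleus-defined area of each cell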
Cl transport mod – KCC2 (human) Cl- transport modulation; Q9H2X9; KCC2 cells, thallium flux FluoZin-2 fluorescence; B-score of Tl+ flux slope (higher = more flux/activation; lower = inhibition) at 10 µM; 190,000 compounds, 2.2% hits; AID 1456;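 active = thallium flux slope and its plate-corrected score both differing from the plate sample mean at a set confidence after two filtering rounds, in either direction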;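 note: slope of fluorescence scaled to starting intensity during 10 to 20 s after thallium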
Pf gamet viab – P. falciparum stage V gametocyte viability inhibition; AID 743093; inhibition, % at 10.9 µM; P. falciparum stage V gametocytes, ATP luminescence, 24 h; 150,000 compounds, 0.065% hits;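 active = inhibition above the mean plus 3 SD of compounds within the control limits, set per campaign, cut at about 38% in these data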;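 note: 0% = DMSO wells and 100% = medium only without gametocytes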
KCC2 sec1 – confirmation of human KCC2 transport modulators. shares compounds with Cl transport mod. HEK293-KCC2, thallium flux, FluoZin2 fluorescence; stronger effect = higher value. normalised thallium flux (F/F0 slope) at 10 µM. 3,700 compounds, 15% hits;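 active = thallium flux slope above the same plate's solvent-only control mean plus 3 SD; inconclusive = the two replicate wells disagree; inactive = no significant difference from solvent-only control wells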
KCC2 bumet counter – thallium flux persisting under bumetanide in KCC2 cells, counter-screen secondary assay; shares compounds with Cl transport mod; HEK293-KCC2 + bumetanide/ouabain, thallium flux FluoZin2; stronger effect = higher value; normalized thallium flux at 10 µM; 3,700 compounds, 49% hits;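 active = thallium entry rate above the same plate's blocked-transporter control wells by more than 3 SD; inconclusive = the two repeat wells disagree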;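 note: raw slope of fluorescence over initial fluorescence between 10 and 20 s after thallium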
KCC2 secondary2 – KCC2 (human) modulation, second secondary assay. normalized thallium flux at 10 µM. shares compounds with Cl transport mod. HEK293-KCC2, thallium flux FluoZin2 fluorescence; actives lie on both sides; F/F0 rise rate, 10–20 s post-thallium. 3,700 compounds, 23% hits;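 active = thallium flux slope more than 3 SD above or below the plate's solvent-only control mean, mostly below; inconclusive = the two repeat wells disagreed; inactive = no significant shift from solvent-only controls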;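 note: raw slope with 0.1% DMSO as baseline and bumetanide as block control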
HEK counter1 – acts in parental HEK cells, KCC2 counter-screen. shares compounds with Cl transport mod. HEK293 parental cells, thallium flux FluoZin2, ouabain; baseline-ratio fluorescence slope, 10–20 s after thallium. thallium flux rate (normalised fluorescence) at 10 µM. 3,700 compounds, 46% hits;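 active = thallium flux rate significantly above the same plate's solvent-only control wells, beyond their mean plus 3 SD; inconclusive = the two replicate wells gave conflicting results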
KCC2 retest ouab – confirmation of human KCC2 modulators with ouabain | shares compounds with Cl transport mod | HEK293-KCC2, thallium flux FluoZin2 fluorescence; bidirectional: low = inhibitor, high = activator | raw Tl+ flux slope (below DMSO = inhibition, above = activation) at 10 µM | 3,700 compounds, 48% hits;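 active = thallium flux slope beyond 3 SD from same-plate DMSO control mean in most replicates, usually higher, sometimes lower; inconclusive = repeat tests gave conflicting results; inactive = no significant difference from controls in most replicates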;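 note: slope of initial-normalized fluorescence between seconds 10 and 20 after thallium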
HEK293 Tl flux2 – counter-screen for KCC2 modulators: effect in parental HEK293 cells; shares compounds with Cl transport mod; thallium flux FluoZin-2 fluorescence slope; thallium flux slope at 10 µM; 3,700 compounds, 33% hits;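 active = thallium flux slope above the same plate's solvent-control mean plus 3 SD in both duplicate wells; inconclusive = duplicate wells that disagreed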;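 note: run without ouabain in cells lacking the KCC2 cotransporter; slope of fluorescence scaled to its starting value between 10 and 20 s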
An asterisk follows results filed as active. Hits are enriched below; roughly 4% of the tested compounds scored in any of these assays.

What do the screens show for `COc1ccccc1OCc1ccc(C(=O)N2N=C(C(F)F)CC2(O)C(F)F)o1` (stereo not given)?
WT yeast gro inh: 17; b-catenin transl: 0; MT stabilize HCS: 2; Cl transport mod: -3.3*; Pf gamet viab: 6; KCC2 sec1: 0.0071; KCC2 bumet counter: 0.0057; KCC2 secondary2: 0.025*; HEK counter1: 0.0067; KCC2 retest ouab: 0.013*; HEK293 Tl flux2: inconclusive

Results for C/C(=N\NC(=S)NC1CCCCC1)c1cccs1 ?
WT yeast gro inh: 71*; b-catenin transl: 0; MT stabilize HCS: 2; Cl transport mod: 57*; Pf gamet viab: 2; KCC2 sec1: 0.0048; KCC2 bumet counter: 0.053*; KCC2 secondary2: 0.043*; HEK counter1: 0.027*; KCC2 retest ouab: 0.048*; HEK293 Tl flux2: 0.029*

How did Cc1ccc(S(=O)(=O)Cn2nnnc2C(C(C)C)N2CCN(Cc3ccco3)CC2)cc1 (stereo not given) do in these assays?
WT yeast gro inh: 5; b-catenin transl: 2; MT stabilize HCS: 1; Cl transport mod: -2.5*; KCC2 sec1: 0.0074; KCC2 bumet counter: 0.0043; KCC2 secondary2: 0.028; HEK counter1: 0.008; KCC2 retest ouab: 0.016; HEK293 Tl flux2: 0.011

Results for C/C(=C\c1ccc(C)o1)C(=O)c1c(C)cc(C)[nH]c1=O ?
WT yeast gro inh: -1; b-catenin transl: -1; MT stabilize HCS: 5; Cl transport mod: -0.011; Pf gamet viab: -5

What do the screens show for `O=C(CCSc1nc(-c2ccco2)cc(C(F)(F)F)n1)NCCN1CCOCC1`?
WT yeast gro inh: -4; b-catenin transl: -2; MT stabilize HCS: 2; Cl transport mod: -0.18; Pf gamet viab: -3

Results for Cc1ccc(C)n1-c1ccc(C(=O)NN)s1 ?
WT yeast gro inh: -42; b-catenin transl: 0; MT stabilize HCS: 4; Cl transport mod: 0.00022; Pf gamet viab: -12

Results for O=C(CSc1ccccc1)N1CCN(c2ccc(F)cc2)CC1 ?
Pf gamet viab: 22

What do the screens show for `CCOC(=O)C1=C(CC)Nc2ccccc2N=C1NC(=O)CCNC(C)=O`?
WT yeast gro inh: -8; b-catenin transl: -2; MT stabilize HCS: 4; Cl transport mod: -0.97; Pf gamet viab: 9

Results for CCOC(=O)CNC(=O)N1CCCC(Cc2ccccc2)(C(=O)OCC)C1 (stereo not given) ?
Pf gamet viab: -13

Results for S=c1nc[nH]c2c1sc1nc(N3CCOCC3)c3c(c12)CCCC3 ?
WT yeast gro inh: 48; b-catenin transl: 0; MT stabilize HCS: 5; Cl transport mod: 67*; Pf gamet viab: -6; KCC2 sec1: 0.0094*; KCC2 bumet counter: 0.089*; KCC2 secondary2: 0.069*; HEK counter1: 0.082*; KCC2 retest ouab: 0.074*; HEK293 Tl flux2: 0.062*

How did NC(=O)C1=NOC(CNc2ncc(C(F)(F)F)cc2Cl)C1 (stereo not given) do in these assays?
WT yeast gro inh: -10; MT stabilize HCS: 1; Cl transport mod: -0.18

What do the screens show for `COc1cc(/C=C2/C(=O)c3cccc([N+](=O)[O-])c3C2=O)c(Br)cc1O`?
WT yeast gro inh: 2; b-catenin transl: 1; MT stabilize HCS: 3; Cl transport mod: -4.7*; KCC2 sec1: 0.011; KCC2 bumet counter: 0.0078; KCC2 secondary2: 0.033; HEK counter1: 0.0065; KCC2 retest ouab: 0.018; HEK293 Tl flux2: 0.01

What do the screens show for `COc1ccccc1NC(=O)CSCc1ccc([N+](=O)[O-])cc1`?
WT yeast gro inh: -1; b-catenin transl: -3; MT stabilize HCS: 2; Cl transport mod: -0.92; Pf gamet viab: 9

Results for O=C(O)c1cc(-c2ccc(/C=N/N3C(=O)C4C5C=CC(CC5)C4C3=O)o2)ccc1Cl (stereo not given) ?
WT yeast gro inh: -5; b-catenin transl: 2; MT stabilize HCS: 3; Cl transport mod: -9.7*; KCC2 sec1: 0.0086; KCC2 bumet counter: inconclusive; KCC2 secondary2: 0.03; HEK counter1: 0.007; KCC2 retest ouab: 0.035; HEK293 Tl flux2: 0.0095

What do the screens show for `Nc1ccc2c(c1)OC1(CCCCC1)O2`?
WT yeast gro inh: 1; b-catenin transl: -2; MT stabilize HCS: 3; Cl transport mod: -0.8; Pf gamet viab: 5

How did C=CCNC(=S)N/N=C/c1ccc(C)cc1C do in these assays?
WT yeast gro inh: 41; b-catenin transl: -2; MT stabilize HCS: 3; Cl transport mod: 5.2*; Pf gamet viab: 8; KCC2 sec1: 0.012; KCC2 bumet counter: 0.041*; KCC2 secondary2: 0.035; HEK counter1: 0.018*; KCC2 retest ouab: inconclusive; HEK293 Tl flux2: inconclusive

How did O=C1NC(c2ccc3c(c2)OCO3)Oc2ccccc21 (stereo not given) do in these assays?
WT yeast gro inh: -3; b-catenin transl: -4; MT stabilize HCS: 2; Cl transport mod: -0.18

How did CCOCCn1c(CN2CCC(C)CC2)nc2c1c(=O)n(C)c(=O)n2C do in these assays?
WT yeast gro inh: -8; b-catenin transl: 0; MT stabilize HCS: 2; Cl transport mod: 0.091

How did O=C(N/N=C\c1ccccn1)c1ccccc1O do in these assays?
WT yeast gro inh: 5; b-catenin transl: 1; MT stabilize HCS: 4; Cl transport mod: 5.4*; KCC2 sec1: 0.019; KCC2 bumet counter: 0.013*; KCC2 secondary2: inconclusive; HEK counter1: 0.015*; KCC2 retest ouab: 0.022*; HEK293 Tl flux2: 0.017*

What do the screens show for `O=C1CC(O)(C(F)(F)F)Oc2c1ccc1ccccc21` (stereo not given)?
WT yeast gro inh: 9; b-catenin transl: 2; MT stabilize HCS: 8; Cl transport mod: 46*; Pf gamet viab: 14; KCC2 sec1: 0.0088; KCC2 bumet counter: 0.077*; KCC2 secondary2: 0.065*; HEK counter1: 0.059*; KCC2 retest ouab: 0.067*; HEK293 Tl flux2: 0.061*

What do the screens show for `Cc1[nH]n(-c2ccccc2)c(=O)c1C(=O)c1ccc(Cl)cc1`?
b-catenin transl: 1; Cl transport mod: 11*; Pf gamet viab: -12; KCC2 sec1: 0.0072; KCC2 bumet counter: 0.021*; KCC2 secondary2: 0.04*; HEK counter1: 0.022*; KCC2 retest ouab: 0.03*; HEK293 Tl flux2: 0.024*

What do the screens show for `Clc1ccc(-c2nn3c(-c4ccccc4)nnc3s2)cc1`?
WT yeast gro inh: -4; b-catenin transl: 1; MT stabilize HCS: 4; Cl transport mod: -1.6; Pf gamet viab: 2
